Several values for one entry are separate records, joined by “and”; a condition that tells them apart may be missing. Equal entries are not always repeated.
Key:
Fibroblast = assay: Multiplex assay against human fibroblast; type: toxicity, cell-based
Outline: (§1)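 Per cents of healthy-nucleus cells form the tubulin, mitochondrial-mass and membrane-permeability phenotype values. Live cells were stained at seeding with Hoechst33342, BioTracker Green Microtubule Cytoskeleton Dye, MitoTracker Red and Annexin V Alexa Fluor 680. After compound addition they were imaged on a CQ1 microscope at 37°C and 5% CO2, and CellPathfinder machine-learning gating split them into Hoechst high-intensity objects or normal cells, normal cells into healthy, pyknosed or fragmented nuclei, and pyknosed cells into mitotic or apoptotic.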

U2OS = assay: Multiplex assay against U2OS; type: toxicity, cell-based; details: human; outline: as §1
[1] = 24 h, 10 µM, compound concentration 10 uM
[2] = 48 h, 1 µM, compound concentration 1 uM
[3] = 48 h, 10 µM, compound concentration 10 uM
[4] = 12 h, 1 µM, compound concentration 1 uM
[5] = 12 h, 10 µM, compound concentration 10 uM
[6] = 24 h, 1 µM, compound concentration 1 uM

With `CN(C)CCCn1cc(C2=C(c3c[nH]c4ccccc34)C(=O)NC2=O)c2ccccc21` [GF-109203] the “Population Fragmented Nuclei (%)” value (Fibroblast; [1]) was 6.7% and 5.38%, the “Population Healthy Nuclei (%)” value (Fibroblast; [1]) was 54.19% and 38.46% and the “Population Hoechst High Intensity Objects (%)” value (Fibroblast; [1]) was 0%. For the same molecule, the “Population Membrane Permeable-Phenotype (%)” value (Fibroblast; [1]) was 11.34% and 10%, the “Population Mitochondria Different-Phenotype (%)” value (Fibroblast; [1]) was 50.52% and 40% and the “Population Mitotic Cells (%)” value (Fibroblast; [1]) was 95.71% and 80.82%. For the same molecule, the “Population Normal (%)” value (Fibroblast; [1]) was 100%, the “Population Pyknosed Nuclei (%)” value (Fibroblast; [1]) was 39.11% and 56.15% and the “Population Tubulin-Different-Phenotype (%)” value (Fibroblast; [1]) was 94.85% and 94%. The “Total Cell Count” value (Fibroblast; [1]) was 179 and 130, the “Population Fragmented Nuclei (%)” value (Fibroblast; [2]) was 9.05% and 3.52% and the “Population Healthy Nuclei (%)” value (Fibroblast; [2]) was 77.62% and 88.94%. For the same molecule, the “Population Hoechst High Intensity Objects (%)” value (Fibroblast; [2]) was 0%, the “Population Membrane Permeable-Phenotype (%)” value (Fibroblast; [2]) was 3.07% and 7.91% and the “Population Mitochondria Different-Phenotype (%)” value (Fibroblast; [2]) was 12.27% and 18.64%. The “Population Mitotic Cells (%)” value (Fibroblast; [2]) was 92.86% and 66.67%, the “Population Normal (%)” value (Fibroblast; [2]) was 100% and the “Population Pyknosed Nuclei (%)” value (Fibroblast; [2]) was 13.33% and 7.54%. For the same molecule, the “Population Tubulin-Different-Phenotype (%)” value (Fibroblast; [2]) was 25.15% and 48.02%, the “Total Cell Count” value (Fibroblast; [2]) was 210 and 199 and the “Population Apoptotic (%)” value (Fibroblast; [3]) was 20.9% and 48.15%. The “Population Fragmented Nuclei (%)” value (Fibroblast; [3]) was 6.19% and 13.29%, the “Population Healthy Nuclei (%)” value (Fibroblast; [3]) was 59.28% and 30.07% and the “Population Hoechst High Intensity Objects (%)” value (Fibroblast; [3]) was 0%. For the same molecule, the “Population Mitochondria Different-Phenotype (%)” value (Fibroblast; [3]) was 56.52% and 46.51%, the “Population Mitotic Cells (%)” value (Fibroblast; [3]) was 79.1% and 51.85% and the “Population Normal (%)” value (Fibroblast; [3]) was 100%. The “Population Pyknosed Nuclei (%)” value (Fibroblast; [3]) was 34.54% and 56.64%, the “Population Tubulin-Different-Phenotype (%)” value (Fibroblast; [3]) was 93.04% and 86.05% and the “Total Cell Count” value (Fibroblast; [3]) was 194 and 143. For the same molecule, the “Population Apoptotic (%)” value (U2OS; [4]) was 29.27% and 38.1%, the “Population Healthy Nuclei (%)” value (U2OS; [4]) was 87.6% and 71.08% and the “Population Hoechst High Intensity Objects (%)” value (U2OS; [4]) was 0%. For the same molecule, the “Population Membrane Permeable-Phenotype (%)” value (U2OS; [4]) was 1.47% and 5.52%, the “Population Mitotic Cells (%)” value (U2OS; [4]) was 70.73% and 61.9% and the “Population Normal (%)” value (U2OS; [4]) was 100%. The “Population Pyknosed Nuclei (%)” value (U2OS; [4]) was 10.59% and 10.29%, the “Population Tubulin-Different-Phenotype (%)” value (U2OS; [4]) was 1.77% and 1.38% and the “Total Cell Count” value (U2OS; [4]) was 387 and 204. The “Population Apoptotic (%)” value (U2OS; [5]) was 35.21% and 37.14%, the “Population Fragmented Nuclei (%)” value (U2OS; [5]) was 1.16% and 5.8% and the “Population Healthy Nuclei (%)” value (U2OS; [5]) was 78.32% and 68.84%. For the same molecule, the “Population Hoechst High Intensity Objects (%)” value (U2OS; [5]) was 0%, the “Population Membrane Permeable-Phenotype (%)” value (U2OS; [5]) was 49.08% and 62.11% and the “Population Mitotic Cells (%)” value (U2OS; [5]) was 64.79% and 62.86%. For the same molecule, the “Population Normal (%)” value (U2OS; [5]) was 100%, the “Population Pyknosed Nuclei (%)” value (U2OS; [5]) was 20.52% and 25.36% and the “Population Tubulin-Different-Phenotype (%)” value (U2OS; [5]) was 70.11% and 53.68%. The “Total Cell Count” value (U2OS; [5]) was 346 and 138, the “Population Apoptotic (%)” value (U2OS; [6]) was 38.98% and 53.33% and the “Population Healthy Nuclei (%)” value (U2OS; [6]) was 87.5% and 70.09%. The “Population Hoechst High Intensity Objects (%)” value (U2OS; [6]) was 0.19% and 0%, the “Population Membrane Permeable-Phenotype (%)” value (U2OS; [6]) was 1.34% and 5.49% and the “Population Mitochondria Different-Phenotype (%)” value (U2OS; [6]) was 0% and 15.85%. The “Population Mitotic Cells (%)” value (U2OS; [6]) was 61.02% and 46.67%, the “Population Normal (%)” value (U2OS; [6]) was 99.81% and 100% and the “Population Pyknosed Nuclei (%)” value (U2OS; [6]) was 11.52% and 12.82%. For the same molecule, the “Population Tubulin-Different-Phenotype (%)” value (U2OS; [6]) was 0.89% and 2.44%, the “Total Cell Count” value (U2OS; [6]) was 513 and 234 and the “Population Apoptotic (%)” value (U2OS; [1]) was 66.23% and 81.33%. For the same molecule, the “Population Fragmented Nuclei (%)” value (U2OS; [1]) was 2.13% and 6.99%, the “Population Healthy Nuclei (%)” value (U2OS; [1]) was 51.98% and 40.56% and the “Population Hoechst High Intensity Objects (%)” value (U2OS; [1]) was 0%. For the same molecule, the “Population Membrane Permeable-Phenotype (%)” value (U2OS; [1]) was 35.67% and 50%, the “Population Mitotic Cells (%)” value (U2OS; [1]) was 33.77% and 18.67% and the “Population Normal (%)” value (U2OS; [1]) was 100%. For the same molecule, the “Population Pyknosed Nuclei (%)” value (U2OS; [1]) was 45.9% and 52.45%, the “Population Tubulin-Different-Phenotype (%)” value (U2OS; [1]) was 60.23% and 58.62% and the “Total Cell Count” value (U2OS; [1]) was 329 and 143. For the same molecule, the “Population Apoptotic (%)” value (U2OS; [2]) was 41.25% and 46.51%, the “Population Healthy Nuclei (%)” value (U2OS; [2]) was 88.82% and 68.86% and the “Population Hoechst High Intensity Objects (%)” value (U2OS; [2]) was 0% and 0.34%. For the same molecule, the “Population Membrane Permeable-Phenotype (%)” value (U2OS; [2]) was 1.36% and 5.03%, the “Population Mitochondria Different-Phenotype (%)” value (U2OS; [2]) was 0% and 16.08% and the “Population Mitotic Cells (%)” value (U2OS; [2]) was 58.75% and 53.49%. The “Population Normal (%)” value (U2OS; [2]) was 100% and 99.66%, the “Population Pyknosed Nuclei (%)” value (U2OS; [2]) was 8.77% and 14.88% and the “Population Tubulin-Different-Phenotype (%)” value (U2OS; [2]) was 0.99% and 3.02%. The “Population Apoptotic (%)” value (U2OS; [3]) was 86.32% and 90.65%, the “Population Fragmented Nuclei (%)” value (U2OS; [3]) was 6.15% and 9.46% and the “Population Healthy Nuclei (%)” value (U2OS; [3]) was 28.62% and 18.24%. For the same molecule, the “Population Hoechst High Intensity Objects (%)” value (U2OS; [3]) was 0.31% and 0%, the “Population Mitochondria Different-Phenotype (%)” value (U2OS; [3]) was 24.73% and 55.56% and the “Population Mitotic Cells (%)” value (U2OS; [3]) was 13.68% and 9.35%. For the same molecule, the “Population Normal (%)” value (U2OS; [3]) was 99.69% and 100%, the “Population Pyknosed Nuclei (%)” value (U2OS; [3]) was 65.23% and 72.3% and the “Population Tubulin-Different-Phenotype (%)” value (U2OS; [3]) was 63.44% and 37.04%. The “Total Cell Count” value (U2OS; [3]) was 326 and 148.
